Here are results for 30 compounds from ChEMBL document CHEMBL1153027, “Synthesis of quinolinyl and isoquinolinyl phenyl ketones as novel agonists for the cannabinoid CB2 receptor” (Bioorg Med Chem, 2009).

The target of assay [1] is Cannabinoid receptor 1 (Rattus norvegicus) (UniProt P20272). Briefly: Agonist activity at rat cerebellar membrane CB1 receptor at 10 uM by [35]GTPgammaS binding assay relative to basal level. Format: functional. An outline of the steps:
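Rat cerebellar membranes (CB1) used to screen for CB1 agonism and antagonism, per a previously described method. [35S]GTPγS binding with compounds at 10 µM. Results given as % basal; mean ± SEM of at least three duplicate experiments.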
On the technique in general: GTPγS is a poorly hydrolysed GTP analogue; its binding reports G protein activation.

Assay [2] has as its target T1, Cannabinoid receptor 2 (Homo sapiens, UniProt P34972). The experiment in a line: Agonist activity at human CB2 receptor expressed in CHO cells by [35]GTPgammaS binding assay. It is filed as functional, cell-based. An outline of the steps:
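hCB2 stably expressed in CHO cells; [35S]GTPγS binding stimulated by agonist, procedure of Savinainen et al. Full concentration–response curves were run only for compounds giving over 50% relative activity at 10 µM. EC50 and Emax were obtained by nonlinear regression fitted to a sigmoidal concentration–response equation.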

Assay [3] addresses T1, Cannabinoid receptor 2. Briefly: Agonist activity at human CB2 receptor expressed in CHO cells at 10 uM by [35]GTPgammaS binding assay relative to HU210. Format: functional, cell-based. In a few lines:
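Human CB2 stably expressed in CHO cells; agonist-stimulated binding of the nonhydrolyzable GTP analogue [35S]GTPγS, run as described by Savinainen et al. Single test concentration 10 µM. Response expressed as percentage of the full CB1/CB2 agonist HU-210. Mean ± SEM of at least three experiments performed in duplicate.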

Molecules are shown by their SMILES.

Chain of Cannabinoid receptor 1 (Rattus norvegicus) (P20272 whole entry): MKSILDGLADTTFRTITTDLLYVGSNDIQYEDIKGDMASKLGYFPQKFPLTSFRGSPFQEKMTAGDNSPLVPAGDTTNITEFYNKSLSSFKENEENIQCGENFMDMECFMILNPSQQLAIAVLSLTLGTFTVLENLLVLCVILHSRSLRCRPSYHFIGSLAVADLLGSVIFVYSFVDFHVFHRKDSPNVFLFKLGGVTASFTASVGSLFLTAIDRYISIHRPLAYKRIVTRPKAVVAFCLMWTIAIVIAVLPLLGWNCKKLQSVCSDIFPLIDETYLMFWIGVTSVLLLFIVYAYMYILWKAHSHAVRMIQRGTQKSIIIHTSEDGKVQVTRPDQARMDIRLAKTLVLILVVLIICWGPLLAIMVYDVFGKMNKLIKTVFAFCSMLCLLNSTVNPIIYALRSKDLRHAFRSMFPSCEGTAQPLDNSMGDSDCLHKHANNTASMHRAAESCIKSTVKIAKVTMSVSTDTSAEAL
T1 sequence (P34972 whole entry): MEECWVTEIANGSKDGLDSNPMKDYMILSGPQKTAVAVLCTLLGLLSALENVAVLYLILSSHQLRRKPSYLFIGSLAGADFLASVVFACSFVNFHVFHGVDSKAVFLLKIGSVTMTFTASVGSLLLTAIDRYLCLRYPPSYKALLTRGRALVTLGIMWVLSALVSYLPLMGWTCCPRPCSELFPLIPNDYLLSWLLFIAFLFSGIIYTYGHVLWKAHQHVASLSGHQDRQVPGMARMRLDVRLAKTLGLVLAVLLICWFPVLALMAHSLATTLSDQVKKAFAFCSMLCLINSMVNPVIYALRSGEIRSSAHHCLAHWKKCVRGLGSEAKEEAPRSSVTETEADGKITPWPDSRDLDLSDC

Consider `O=C(c1ccc(C(F)(F)F)cc1)c1ccc2ccccc2n1`, for which, in assay [1], the Activity was found to be 105%. For `COc1ccc(C(=O)c2ccc3ccccc3n2)cc1`, the Activity in assay [1] is 108%. Compound `O=C(c1ccc(Cl)cc1)c1nccc2ccccc12` yielded an Activity in assay [1] of 101%. What is called EC50 is the concentration at which the effect is half-maximal. High values mean weaker potency, low ones greater potency. As usually defined, the Emax is the size of the effect at its maximum, as opposed to the concentration needed. `O=C(c1ccc(C(F)(F)F)cc1)c1nccc2ccccc12` showed a concentration giving a half-maximal response (EC50) on Cannabinoid receptor 2 [2] of 3.16 µM. This compound had an Emax at Cannabinoid receptor 2 [3] of 57%. In assay [1], the Activity came out at 95%. On Cannabinoid receptor 2 [2], `CN(C)c1ccc(C(=O)c2nccc3ccccc23)cc1` showed an EC50 of 2.51 µM. Further, on Cannabinoid receptor 2 [3], the Emax is 68%. In assay [1], the Activity is 99%. On to `CC(C)Oc1ccc(C(=O)c2ccc3ccccc3n2)cc1`, for which, in assay [1], the Activity came out at 102%.

`O=C(c1ccccc1)c1ccc2ccccc2n1` showed an EC50 on Cannabinoid receptor 2 [2] of 7.94 µM. At Cannabinoid receptor 2 [3], the Emax amounted to 52%. Besides, the Activity in assay [1] amounted to 103%.

In turn, `CCCOc1ccc(C(=O)c2ccc3ccccc3n2)cc1` showed an Activity in assay [1] of 108%. As for `CCOc1ccc(C(=O)c2ccc3ccccc3n2)cc1`, the Activity in assay [1] is 100%. `O=C(c1cccc(C(F)(F)F)c1)c1ccc2ccccc2n1` had an EC50 at Cannabinoid receptor 2 [2] of 5.01 µM. At Cannabinoid receptor 2 [3], this compound returned an Emax of 42%. Also, in assay [1], the Activity was 102%. In the case of `CN(C)c1ccc(C(=O)c2ccc3ccccc3n2)cc1`, it took 6.31 µM to reach a half-maximal effect at Cannabinoid receptor 2 [2] (EC50). This compound also returned an Emax at Cannabinoid receptor 2 [3] of 62%. Also, in assay [1], the Activity came out at 101%. On to `COc1ccccc1C(=O)c1ccc2ccccc2n1`, for which it took 2.51 µM to reach a half-maximal effect on Cannabinoid receptor 2 [2] (EC50). This compound also gave an Emax on Cannabinoid receptor 2 [3] of 53%. The compound further showed an Activity in assay [1] of 106%. Compound `O=C(c1ccc(F)cc1)c1ccc2ccccc2n1` had an Activity in assay [1] of 99%. As to `O=C(c1ccc2ccccc2n1)c1ccccc1C(F)(F)F`, the EC50 at Cannabinoid receptor 2 [2] is 2 µM. The compound further registered an Emax at Cannabinoid receptor 2 [3] of 87%. The Activity in assay [1] is 102%. As to `O=C(c1ccc(Cl)cc1)c1ccc2ccccc2n1`, a half-maximal effect on Cannabinoid receptor 2 [2] (EC50) was put at 3.98 µM. The Emax on Cannabinoid receptor 2 [3] worked out at 63%. In assay [1], this compound showed an Activity of 101%. In the case of `CN(C)c1ccccc1C(=O)c1nccc2ccccc12`, the EC50 at Cannabinoid receptor 2 [2] was 0.631 µM. The same compound registered an Emax on Cannabinoid receptor 2 [3] of 95%. This compound also gave an Activity in assay [1] of 116%. For `O=C(c1cccc(F)c1)c1ccc2ccccc2n1`, the Activity in assay [1] turned out to be 106%. For the compound `O=C(c1cc(C(F)(F)F)cc(C(F)(F)F)c1)c1ccc2ccccc2n1`, in assay [1], the Activity was found to be 108%. Regarding `CN(C)c1ccccc1C(=O)c1ccc2ccccc2n1`, the EC50 at Cannabinoid receptor 2 [2] is 0.794 µM. On Cannabinoid receptor 2 [3], the Emax turned out to be 91%. Also, in assay [1], the Activity amounted to 101%. The compound `O=C(c1ccc(F)cc1)c1nccc2ccccc12` registered an Activity in assay [1] of 104%. In turn, `O=C(c1cc(C(F)(F)F)cc(C(F)(F)F)c1)c1nccc2ccccc12` gave an Activity in assay [1] of 101%. The compound `O=C(c1ccc(Cl)c(Cl)c1)c1ccc2ccccc2n1` came in with an Activity in assay [1] of 100%. In the case of `COc1cccc(C(=O)c2ccc3ccccc3n2)c1`, the response at Cannabinoid receptor 2 [2] was half-maximal at 2 µM (EC50). Further, on Cannabinoid receptor 2 [3], the Emax was 54%. Further, the Activity in assay [1] amounted to 102%.

`O=C(c1ccc(Cl)c(Cl)c1)c1nccc2ccccc12` showed an Activity in assay [1] of 111%. Same read-out and setting: for `COc1ccc(C(=O)c2nccc3ccccc23)cc1` the value was 85%; for `O=C(c1cccc(F)c1)c1nccc2ccccc12`, 99%. Same read-out and setting: for `COc1cccc(C(=O)c2nccc3ccccc23)c1` the value was 112%; for `O=C(c1ccccc1)c1nccc2ccccc12`, 102%. On Cannabinoid receptor 2 [2], `O=C(c1ccccc1C(F)(F)F)c1nccc2ccccc12` gave an EC50 of 0.501 µM. In addition, the Emax at Cannabinoid receptor 2 [3] was found to be 72%. Moreover, the Activity in assay [1] turned out to be 112%.

Consider `O=C(c1cccc(C(F)(F)F)c1)c1nccc2ccccc12`, for which the Activity in assay [1] is 106%.
